The list is not random: actives were taken first. Their share in the collection is about 3.1%.
KCNK9 inh: KCNK9 potassium channel inhibitors, primary screen, HEK293 cells, thallium flux; AID 488922, 2010; Potassium channel subfamily K member 9 (Homo sapiens), Q9NPC2; B-score at 10 µM; FluxOR thallium flux fluorescence; hits give low values; 310,000 compounds, 1.2% hits;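 active = ratio B-score over 3 SD below the library mean, with starting fluorescence within 5 SD of its mean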;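 note: negative B-score means less thallium flux so channel inhibition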
KCNQ1 block: inhibitors of human KCNQ1 channel, primary screen, cell-based, thallium flux, high-throughput | Potassium voltage-gated channel subfamily KQT member 1 (Homo sapiens), P51787 | CHO-K1 KCNQ1, FluxOR thallium flux fluorescence; hits give high values | B-score at 10 µM | 310,000 compounds, 1.3% hits | AID 2642, 2010;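 active = compounds whose thallium flux B-score, printed positive for inhibition, exceeds three library SD while starting fluorescence stays within three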;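 note: channel opened by potassium depolarization with thallium stimulus after 20 min compound exposure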
KCNK3 block: human KCNK3 channel inhibitors, primary screen, CHO cells, FluxOR thallium flux, B-score; Potassium channel subfamily K member 3 (Homo sapiens), O14649; FluxOR fluorescence; hits give low values; B-score at 10 µM; 340,000 compounds, 0.84% hits; AID 602410, 2012;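 active = B-score under library mean minus 4 SD, starting fluorescence ratio at most library mean plus 5 SD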;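 note: more negative B-score means stronger inhibition of thallium flux through KCNK3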
Target sequence (O14649 whole entry, looked up): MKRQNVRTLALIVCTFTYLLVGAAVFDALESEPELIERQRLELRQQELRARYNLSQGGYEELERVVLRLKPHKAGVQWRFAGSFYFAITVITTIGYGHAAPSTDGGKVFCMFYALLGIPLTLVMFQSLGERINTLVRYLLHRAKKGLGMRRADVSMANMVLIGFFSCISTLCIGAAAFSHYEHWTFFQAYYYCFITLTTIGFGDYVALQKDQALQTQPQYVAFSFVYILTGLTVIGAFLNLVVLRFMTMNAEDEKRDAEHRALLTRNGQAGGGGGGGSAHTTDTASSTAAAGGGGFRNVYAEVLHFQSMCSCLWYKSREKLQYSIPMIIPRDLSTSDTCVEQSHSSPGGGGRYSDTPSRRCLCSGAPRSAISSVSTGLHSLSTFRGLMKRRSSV
KCNQ1 pot: potentiators or activators of KCNQ1 channel, primary screen, cell-based, thallium flux, high-throughput; Potassium voltage-gated channel subfamily KQT member 1 (Homo sapiens), P51787; CHO-K1 KCNQ1, thallium flux FluxOR fluorescence; hits give high values; B-score at 10 µM; 310,000 compounds, 0.35% hits; AID 2648, 2010;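 active = fluorescence ratio B-score, a plate-corrected score, at least three library SD, with initial intensity B-score within 5 SD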
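System: CHO-K1 cells stably expressing KCNQ1 / Medium: assay buffer for compound exposure, DMSO matched across wells / Reagent: thallium- and potassium-containing depolarizing buffer / Compound: one concentration, matched DMSO / Incubation: 20 min compound pretreatment at room temperature / Measured by: kinetic FluxOR fluorescence, 10 s baseline plus 110 s post-stimulus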
hERG protect: hERG rescue from dofetilide block, primary screen, cell-based, CHO-hERG, FluxOR thallium flux, dofetilide IC70; Voltage-gated inwardly rectifying potassium channel KCNH2 (Homo sapiens), Q12809; dofetilide IC70 present; activation (rescue from dofetilide block), less the hit threshold, % at 10 µM; 310,000 compounds, 0.51% hits;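 active = activation above the mean of controls blocked by dofetilide plus 5 SD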;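 note: thallium influx through hERG after potassium depolarization seen as dye fluorescence rise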
Of the large screens only hits and unclear results are named; the others gave an inactive call.

CCN(CC1CCCO1)C(=O)CCc1nnc(CCc2ccccc2OC)o1 (stereo not drawn)	none
CC(=O)Nc1cc(=O)c2cccnc2[nH]1	none (no result: KCNK9 inh, KCNQ1 block, KCNQ1 pot, hERG protect)
CC(C)(C)c1ccccc1NC(=O)NC1CCN(Cc2c(F)cccc2Cl)CC1	none
CS(=O)(=O)c1nc(-c2ccco2)cc(C(F)(F)F)n1	KCNQ1 block 7 (no result: KCNK3 block)
Cc1sc(-n2c(C)cc(/C=C3\SC(=S)NC3=O)c2C)c(C#N)c1C	KCNQ1 pot 9
CC(C)NC(=S)Nc1ccc2nc3n(c(=O)c2c1)CCCCC3	none
COc1ccc(OCc2cc(C(=O)NCc3nc(C)cs3)no2)c(Cl)c1	none
CC(CN(C)Cc1ccccc1)OC(=O)c1ccccc1F (stereo not drawn)	none
CC1=Nc2ccccc2N=C(NC(=O)c2ccccc2)C1c1ccc(Cl)cc1 (stereo not drawn)	KCNQ1 block 12
O=C(N/N=C/c1ccc([N+](=O)[O-])o1)c1cn(-c2ccccc2)nc1-c1ccc(Cl)cc1	hERG protect 8.3
COc1ccc(C(=S)N2CCOCC2)cc1OC(=O)c1ccccc1Cl	none
COCc1cc(C)nc(SCC(=O)Oc2ccccc2)c1C#N	none
Cc1ccsc1/C=C(\CC(=O)O)c1nc2ccccc2o1	none
Cc1ccc(-n2ncc3c(SCc4ccccc4)ncnc32)cc1	hERG protect 8.6
O=S(=O)([N-]c1nc2ccccc2nc1-[n+]1ccc(CCCc2ccccc2)cc1)c1cccs1	KCNK9 inh -6.82
CC(C)OC(=O)c1cc(NC(=S)Nc2ccc([N+](=O)[O-])cc2)cc(C(=O)OC(C)C)c1	KCNQ1 block 10
O=C(NC(=S)N1CCN(Cc2ccc3c(c2)OCO3)CC1)c1cccc(Br)c1	KCNQ1 pot 29, hERG protect 25.3
C=CCS/C(=N\n1cnc2ccccc2c1=O)N(CC)CC	KCNK9 inh -7.62
O=C(NCc1cccnc1)c1ccccc1CCc1ccccc1	none
O=C(Nc1ccc(OC(=O)c2cccs2)cc1)c1ccco1	none
C=CCc1c(C)nc(-c2ccccc2)nc1N/N=C/c1ccncc1	none
CCCC(C(=O)NC(C)(C)C)N(Cc1ccccc1Cl)C(=O)c1snc(C(N)=O)c1N (stereo not drawn)	KCNQ1 block 7
O=C(OCn1ncc(Cl)c(Cl)c1=O)c1ccc(C(F)(F)F)cc1	none
Cc1cc(C(=O)C(C)OC(=O)c2ccc(NC(=O)CC#N)cc2)c(C)n1-c1ccccc1 (stereo not drawn)	none
COc1ccc(Cl)cc1C(=O)NNC(=S)NC(=O)c1cc(-c2ccccc2)nc2ccccc12	KCNQ1 pot 8
COc1cc2ncnc(NCc3cccs3)c2cc1OC	hERG protect 5.0
CC(=O)c1ccccc1OC(=O)c1c(F)cccc1F	none
O=C(Nc1nncs1)C1COc2ccccc2O1 (stereo not drawn)	none
CCCCc1nc2sc3c(=O)n(N)cnc3c2c2c1CCC2	none
CC(C)CCn1c(=O)c2ccccc2c2ccccc2c1=O	KCNQ1 block 6
COc1ccccc1N1CCN(C2CC(=O)N(c3ccc(Cl)cc3)C2=O)CC1 (stereo not drawn)	none
O=c1c(C(c2ccc(O)cc2)c2c(O)nc3n(c2=O)CCCS3)c(O)nc2n1CCCS2	none
COc1ccc(Br)cc1/C=C/C(=O)NC(=S)Nc1ccc(CN2CCOCC2)cc1	KCNQ1 block 8
O=C(COc1ccc([N+](=O)[O-])cc1)NNC(=S)NC(=O)c1ccc(Br)cc1	KCNQ1 block 7
CC(Oc1ccc2ccccc2c1)C(=O)NNC(=O)Nc1ccccc1F (stereo not drawn)	none
C=CCN(CC=C)C(=O)c1ccc(OC2CCN(S(=O)(=O)N(C)C)CC2)cc1	none
O=C(NC(=S)N1CCN(Cc2ccc3c(c2)OCO3)CC1)c1ccc(Cl)cc1	KCNQ1 pot 11, hERG protect 23.9
COc1cc2c(cc1OC)CN(C(=O)c1sccc1C)CC2	hERG protect 8.7
CC(C)c1ccc(OCC(=O)NNC(=S)NC(=O)c2cccs2)c(Br)c1	KCNQ1 pot 30
COc1ccccc1NC(=S)N1CCC(C(=O)c2ccc(F)cc2)CC1	none
CC1CCc2sc(-c3n[nH]c(=S)o3)cc2C1 (stereo not drawn)	hERG protect 7.4
C/C(=N\NC(=O)CN1CCN(S(=O)(=O)c2ccc(C)cc2)CC1)c1ccncc1	none
Cc1ccc(CNc2ncc(-c3ccccc3)n2C)o1	none
C/C(=N\NC(=O)c1ccc(O)cc1)c1ccc2c(c1)Nc1ccccc1S2	KCNQ1 block 6
CC12CCC3c4ccc(O)cc4CCC3C1CCC2=O (stereo not drawn)	none (no result: KCNK9 inh, KCNQ1 block, KCNQ1 pot, hERG protect)
C/C(=N\NC(N)=S)c1cc(-c2ccccc2)c(-c2ccccc2)s1	KCNK9 inh -8.03
CCOC(=O)c1cccc(OS(=O)(=O)Cc2ccccc2)c1	none
Cc1ccc(CSCC(=O)Nc2ccccc2C(=O)O)cc1	none
NS(=O)(=O)c1ccc(NC(=S)NCc2cccs2)cc1	hERG protect 6.6
CN(C(=O)Nc1ccc(C(C)(C)C)cc1)C1CCCCC1	none
CC(C)(C)c1cc(-c2n[nH]c(=S)n2-c2ccccc2F)n[nH]1	hERG protect 9.1
N#Cc1cc([N+](=O)[O-])c(-n2nnc3ccccc32)c([N+](=O)[O-])c1	KCNQ1 block 8
COc1cccc(-c2nnc(Nc3nc4c(F)cccc4s3)o2)c1	KCNQ1 pot 35, hERG protect 39.7
Cc1ccc(N=Cc2nc(-c3ccc(C)cc3)oc2O)cc1	none
O=c1c2cc(Br)ccc2nc(-c2ccccc2)n1O	KCNQ1 pot 11, hERG protect 16.9
Cc1ccc(Sc2cnn(-c3ccccc3)c(=O)c2Cl)cc1	KCNQ1 block 10
O=C(O)c1ccc(N=N/C(=N\Nc2ccc(C(=O)O)cc2)c2ccccc2)cc1	none

Screening results: PubChem BioAssay, Johns Hopkins Ion Channel Center
